Source: article PMC5034689 (Molecular Metabolism, 2016)

Key:
[1] = tested on: 3T3L1 adipocytes; experiment: Glycerol assay for lipolysis in adipocytes; assay type: cell-based; conditions: TNP 1 μM, isoproterenol 10 μM
In short: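 3T3-L1 preadipocytes were differentiated for 7 days. Adipocytes were pretreated 4 h with DMSO or 1 μM test compound in DMEM with 0.5% fatty-acid-free BSA. Medium was then replaced, with or without isoproterenol (10 μM), and compound was kept on throughout. Glycerol released into the medium was measured with a commercial kit.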

[2] = tested on: IP6Ks; conditions: cited from earlier work
[3] = tested on: PP-IP5K; conditions: cited from earlier work
[4] = target: T1, CYP1A2 (Homo sapiens, UniProt P05177); experiment: CYP450 inhibition in human hepatic microsomes, CYP1A2; assay type: in vitro ADME; conditions: liver microsomes
T1 sequence (P05177 1-516): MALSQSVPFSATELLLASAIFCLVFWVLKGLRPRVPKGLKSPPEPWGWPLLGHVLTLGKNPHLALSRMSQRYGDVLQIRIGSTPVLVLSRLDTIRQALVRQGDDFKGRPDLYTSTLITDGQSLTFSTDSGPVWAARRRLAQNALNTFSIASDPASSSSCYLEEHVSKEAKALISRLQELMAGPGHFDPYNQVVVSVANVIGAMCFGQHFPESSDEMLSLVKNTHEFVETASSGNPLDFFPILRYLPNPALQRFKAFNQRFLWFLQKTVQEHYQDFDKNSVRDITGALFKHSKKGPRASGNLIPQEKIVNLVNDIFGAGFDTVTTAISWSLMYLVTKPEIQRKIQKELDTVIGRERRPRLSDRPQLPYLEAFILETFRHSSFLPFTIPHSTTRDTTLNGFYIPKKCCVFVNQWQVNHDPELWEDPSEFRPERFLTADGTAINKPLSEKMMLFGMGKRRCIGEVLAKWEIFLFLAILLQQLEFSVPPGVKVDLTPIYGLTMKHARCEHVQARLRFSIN

[5] = tested on: DIO mice; experiment: Single dose of TNP in DIO mice; assay type: in vivo
In short: (§1)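 Chow-fed lean or DIO mice (n = 4/group) received one 20 mg/kg injection, were fasted 5 h, then given GTT (glucose 2 g/kg i.p., tail-vein glucometer from time 0). Mice were then sacrificed for tissues and cardiac-puncture serum. Insulin was measured by ultra-sensitive ELISA and TAG by a metabolic core. Akt S473 was immunoblotted (T308 also in IWAT), with densitometry n = 3.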

[6] = tested on: IP3-3K; conditions: PC12 cells, enhances neurite outgrowth; cited from earlier work
[7] = tested on: lean/CD-fed mice; experiment: Single dose of TNP in chow; assay type: in vivo; conditions: single dose 20 mg/kg BW
In short: as §1

[8] = tested on: cortical neurons; conditions: cited from earlier work
[9] = Plasma protein binding, equilibrium dialysis, human; assay type: in vitro ADME
In short: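 Binding was measured by rapid equilibrium dialysis in triplicate, starting at 1 μM drug in the plasma chamber against PBS. Plates were shaken 6 h at 37 °C. Samples were matrix-matched to 1:1 plasma:PBS and quantified by LC-MS/MS. Fraction bound = ([plasma] − [PBS])/[plasma].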

[10] = Hepatic microsomal stability, human; assay type: in vitro ADME; conditions: liver microsomes, pH 7.4
In short: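 Test compound (1 μM) was incubated with liver microsomes (1 mg/ml) and 1 mM NADPH in 100 mM potassium phosphate, pH 7.4. Aliquots were taken at 0, 5, 10, 20, 40 and 60 min and analysed by LC-MS/MS. Loss of parent was expressed as half-life.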

[11] = target: CYP3A4 (Homo sapiens, UniProt P08684); experiment: CYP450 inhibition in human hepatic microsomes, CYP3A4; assay type: in vitro ADME; conditions: liver microsomes, probe midazolam (hydroxylation to 1′-hydroxymidazolam)
CYP3A4, sequence (P08684 whole entry): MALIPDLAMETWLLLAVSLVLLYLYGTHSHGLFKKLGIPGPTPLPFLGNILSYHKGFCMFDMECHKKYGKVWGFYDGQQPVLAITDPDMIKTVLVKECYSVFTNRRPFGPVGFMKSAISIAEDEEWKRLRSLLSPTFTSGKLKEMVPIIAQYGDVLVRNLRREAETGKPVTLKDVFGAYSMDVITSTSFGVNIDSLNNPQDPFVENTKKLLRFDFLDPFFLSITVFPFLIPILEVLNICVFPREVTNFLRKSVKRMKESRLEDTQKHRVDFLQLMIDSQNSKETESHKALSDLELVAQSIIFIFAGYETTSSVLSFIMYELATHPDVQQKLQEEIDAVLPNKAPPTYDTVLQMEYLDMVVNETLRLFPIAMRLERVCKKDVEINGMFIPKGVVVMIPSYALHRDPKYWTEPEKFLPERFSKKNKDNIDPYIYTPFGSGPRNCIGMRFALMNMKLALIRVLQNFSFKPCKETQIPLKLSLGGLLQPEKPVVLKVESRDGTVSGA

inhibition at 10 μM [4]: 86% | fraction unbound at 6 h, 1 μM [9]: 0.083 | half-life at 1 μM [10]: 32 min | inhibition at 10 μM [11]: 98%
SMILES: O=[N+]([O-])c1ccc(CNc2nc(NCc3cccc(C(F)(F)F)c3)nc3[nH]cnc23)cc1 [TNP, N6-(4-nitrobenzyl)-N2-(3-(trifluoromethyl)benzyl)-9H-purine-2,6-diamine]
Basal or isoproterenol induced lipolysis (glycerol release) [1]: does not influence | Potency on IP6Ks over IP3-3K [2]: 70 fold | Effect on the 1-IP7 generating enzyme PP-IP5K [3]: does not influence | Blood glucose level ([5]; single dose 20 mg/kg BW): significantly reduces | Glucose tolerance (GTT) ([5]; single dose 20 mg/kg BW): significantly improves | HFD induced increase in serum insulin ([5]; single dose 20 mg/kg BW): slightly reduces | Serum TAG level ([5]; single dose 20 mg/kg BW): does not influence | Serum cholesterol, HDL, and LDL levels ([5]; single dose 20 mg/kg BW): slightly reduces | Increase in Akt S473 phosphorylation in IWAT, soleus muscle and liver ([5]; single injection 20 mg/kg BW, phospho S473/total Akt, ImageJ): 2–3 fold | Concentrations at which TNP inhibits IP3-3K [6]: 20 to 40 µM | Akt phosphorylation at S473 in liver and EWAT [7]: does not alter | Glucose disposal (GTT) [7]: does not influence | Cytosolic Zn2+ levels [8]: slightly elevates
